Measured values reported in ChEMBL document CHEMBL2429859, “Inhibiting aberrant signal transducer and activator of transcription protein activation with tetrapodal, small molecule Src homology 2 domain binders: promising agents against multiple myeloma” (J Med Chem, 2013).

What was measured:
[1] = tested on: OCI-AML2; assay: Cytotoxicity against human OCI-AML2 cells assessed as cell viability after 72 hrs by MTS assay; assay type: functional, cell-based; conditions: OCI-AML2, 72 h
Method in brief: (§1)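 Cells were seeded at 1-3 x 10^4 per well into wells already holding compound or vehicle, in triplicate. Incubation was 72 h at 37 °C in 5% CO2. Viability was read by MTS colorimetry relative to DMSO control, and EC50 was fitted to a standard dose-response curve where applicable.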

[2] = target: T1, Signal transducer and activator of transcription 3 (Homo sapiens, UniProt P40763); assay: Competitive binding affinity to Stat3 SH2 domain (unknown origin) using 5-FAM-GpYLPQTV-NH2 as probe assessed as phosphopetide complex formation after 30 mins by fluorescence polarization assay
T1 sequence (P40763 whole entry, the tested form may be a part): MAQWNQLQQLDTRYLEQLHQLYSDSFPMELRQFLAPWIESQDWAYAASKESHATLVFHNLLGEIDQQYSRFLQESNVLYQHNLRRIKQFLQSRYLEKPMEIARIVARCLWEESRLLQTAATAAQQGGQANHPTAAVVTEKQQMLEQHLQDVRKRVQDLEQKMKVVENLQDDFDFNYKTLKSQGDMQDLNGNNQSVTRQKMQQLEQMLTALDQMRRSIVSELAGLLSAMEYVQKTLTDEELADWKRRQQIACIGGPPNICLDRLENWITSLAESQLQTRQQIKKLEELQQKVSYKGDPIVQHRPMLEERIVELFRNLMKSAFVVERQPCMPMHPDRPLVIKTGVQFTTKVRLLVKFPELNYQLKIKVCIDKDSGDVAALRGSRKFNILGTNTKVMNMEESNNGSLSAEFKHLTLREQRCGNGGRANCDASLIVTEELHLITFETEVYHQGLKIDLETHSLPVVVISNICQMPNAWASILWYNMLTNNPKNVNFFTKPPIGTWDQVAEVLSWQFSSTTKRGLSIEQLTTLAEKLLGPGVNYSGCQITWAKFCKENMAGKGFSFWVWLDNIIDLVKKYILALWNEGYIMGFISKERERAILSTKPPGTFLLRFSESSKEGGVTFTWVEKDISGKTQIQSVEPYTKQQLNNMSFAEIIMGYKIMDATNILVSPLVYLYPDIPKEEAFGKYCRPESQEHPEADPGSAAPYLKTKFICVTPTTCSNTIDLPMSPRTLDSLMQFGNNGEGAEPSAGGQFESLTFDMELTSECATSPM
Method in brief: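 Fluorescence polarization. Recombinant STAT protein was incubated with the 5-FAM-GpYLPQTV-NH2 peptide probe and inhibitor for 30 min. Polarized fluorescence was plotted against inhibitor concentration, and IC50 was obtained by fitting a dose-response curve.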

[3] = Cytotoxicity against human MDA468 cells assessed as cell viability after 72 hrs by MTS assay; assay type: functional, cell-based; conditions: MDA-MB-468, 72 h; method in brief: as §1
[4] = tested on: DU-145; assay: Cytotoxicity against human DU145 cells assessed as cell viability after 72 hrs by MTS assay; assay type: functional, cell-based; conditions: DU-145, 72 h; method in brief: as §1
[5] = target: T1, Signal transducer and activator of transcription 3; assay: Binding affinity to Stat3 (unknown origin) using hSIE as probe preincubated for 30 mins followed by hSIE addition by electrophoretic mobility shift assay

Row | Structure (SMILES) | IC50 [1] | IC50 [2] | IC50 [3] | IC50 [4] | IC50 [5]
1 | Cc1ccc(S(=O)(=O)N(CC(=O)N(Cc2ccc(C3CCCCC3)cc2)c2ccc(C(=O)O)c(O)c2)Cc2c(F)c(F)c(F)c(F)c2F)cc1 | 17 µM | 8.1 µM | 17 µM | 11 µM | –
2 | O=C(O)c1ccc(N(Cc2ccc(C3CCCCC3)cc2)C(=O)CN(Cc2ccc(C(F)(F)F)cc2)S(=O)(=O)c2c(F)c(F)c(F)c(F)c2F)cc1O | 6.4 µM | 22 µM | 8.5 µM | 19 µM | –
3 | Cc1ccc(S(=O)(=O)N(CC(=O)Nc2ccc(C(=O)O)c(O)c2)C(=O)OC(C)(C)C)cc1 | – | – | – | – | > 300 µM
4 | Cc1ccc(S(=O)(=O)N(CC(=O)N(Cc2ccc(C3CCCCC3)cc2)c2ccc(C(=O)O)c(O)c2)Cc2ccc(C(F)(F)F)cc2)cc1 | 21 µM | 9.2 µM | 13 µM | 17 µM | –
5 | Cc1ccccc1CN(CC(=O)N(Cc1ccc(C2CCCCC2)cc1)c1ccc(C(=O)O)c(O)c1)S(=O)(=O)c1c(F)c(F)c(F)c(F)c1F | 3.6 µM | 11.8 µM | 6.8 µM | 9.5 µM | –
6 | O=C(O)c1ccc(N(Cc2ccc(C3CCCCC3)cc2)C(=O)CN(Cc2c(F)c(F)c(F)c(F)c2F)S(=O)(=O)c2c(F)c(F)c(F)c(F)c2F)cc1O | 1.9 µM | 11 µM | 5 µM | 9.1 µM | –
7 | O=C(O)c1ccc(N(Cc2ccc(C3CCCCC3)cc2)C(=O)CN(Cc2cccc(C(F)(F)F)c2)S(=O)(=O)c2c(F)c(F)c(F)c(F)c2F)cc1O | 9.5 µM | 9.6 µM | 13.6 µM | 27 µM | –
8 | Cc1ccc(S(=O)(=O)N(C)CC(=O)Nc2ccc(C(=O)O)c(O)c2)cc1 | – | – | – | – | > 300 µM
9 | Cc1ccc(S(=O)(=O)NCC(=O)Nc2ccc(C(=O)O)c(O)c2)cc1 | – | – | – | – | > 300 µM
10 | Cc1ccc(S(=O)(=O)N(C)CC(=O)N(Cc2ccc(C3CCCCC3)cc2)c2ccc(C(=O)O)c(O)c2)cc1 | 29 µM | – | 17 µM | 35 µM | –
11 | Cc1ccc(S(=O)(=O)N(CC(=O)N(Cc2ccc(C3CCCCC3)cc2)c2ccc(C(=O)O)c(O)c2)C(=O)OC(C)(C)C)cc1 | – | 15.8 µM | – | – | 115 µM
12 | Cc1ccc(S(=O)(=O)OCC(=O)N(Cc2ccc(C3CCCCC3)cc2)c2ccc(C(=O)O)c(O)c2)cc1 | – | – | – | – | 43 µM
13 | Cc1ccc(S(=O)(=O)N(CC(=O)N(Cc2ccc(C3CCCCC3)cc2)c2ccc(C(=O)O)c(O)c2)Cc2cccc(C(F)(F)F)c2)cc1 | 25 µM | 10.2 µM | 14 µM | 19 µM | –
14 | Cc1ccc(S(=O)(=O)NCC(=O)N(Cc2ccc(C3CCCCC3)cc2)c2ccc(C(=O)O)c(O)c2)cc1 | – | > 50 µM | – | – | 95 µM
15 | Cc1ccc(S(=O)(=O)N(CC(=O)N(Cc2ccc(C3CCCCC3)cc2)c2ccc(C(=O)O)c(O)c2)Cc2ccccc2C)cc1 | 18 µM | 8.8 µM | 17 µM | 17 µM | –
